Converted amounts (≈) assume the structure as drawn.
Key:
HeLa = assay: Cytotoxicity against human HeLa cells assessed as change in cell morphology; assay type: functional
How it was run: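 The minimum cytotoxic concentration (MCC) is the concentration causing a microscopically detectable alteration of cell morphology in the uninfected host cell culture.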

Coxsackievirus B4 [1] = assay: Antiviral activity against Coxsackievirus B4 infected in human HeLa cells assessed as protection against virus-induced cytopathogenicity; assay type: functional; conditions: Enterovirus B
Punta Toro virus = assay: Antiviral activity against Punta Toro virus infected in african green monkey Vero cells assessed as protection against virus-induced cytopathogenicity; assay type: functional
[2] = Cytotoxicity against african green monkey Vero cells assessed as change in cell morphology; assay type: cell-based; conditions: chlorocebus sabaeus
How it was run: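 Vero cell cultures were used for the broad-spectrum antiviral screen. The MCC endpoint is the lowest concentration that causes a microscopically detectable alteration of cell morphology. Activity was called when 5 × MIC < MCC.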

Cytomegalovirus = assay: Antiviral activity against Cytomegalovirus Davis infected in HEL cells assessed as reduction in virus plaque formation; assay type: functional, organism-based; conditions: Human betaherpesvirus 5, Davis
How it was run: (§1)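 Plaque reduction in HEL cells against CMV (AD-169, Davis) or VZV (TK⁺ OKA, TK⁻ 07/1), using a virus input of 20 PFU. EC50 is the concentration that reduced plaque formation by 50%.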

Coxsackievirus B4 [3] = assay: Antiviral activity against Coxsackievirus B4 infected in african green monkey Vero cells assessed as protection against virus-induced cytopathogenicity; assay type: functional; conditions: Enterovirus B
Human alphaherpesvirus 3 [4] = assay: Antiviral activity against thymidine kinase deficient Varicella Zoster Virus 07/1 infected in HEL cells assessed as reduction in virus plaque formation; assay type: functional, organism-based; conditions: Human alphaherpesvirus 3, 07/1, HEL; how it was run: as §1
Human alphaherpesvirus 2 = assay: Antiviral activity against Herpes simplex virus 2 infected in HEL cells assessed as protection against in virus-induced cytopathogenicity; assay type: functional
[5] = Cytotoxicity against Cytomegalovirus infected HEL cells assessed as reduction in cell growth; assay type: cell-based; conditions: human
Sindbis virus = assay: Antiviral activity against Sindbis virus infected in african green monkey Vero cells assessed as protection against virus-induced cytopathogenicity; assay type: functional
[6] = Cytotoxicity against HIV-1 3B infected human MT4 cells; assay type: cell-based; conditions: HIV-1 3B-infected MT4 cells
[7] = tested on: Respiratory syncytial virus; assay: Antiviral activity against RSV infected in human HeLa cells assessed as protection against virus-induced cytopathogenicity; assay type: functional
[8] = tested on: Mammalian orthoreovirus 1; assay: Antiviral activity against Reovirus 1 infected in african green monkey Vero cells assessed as protection against virus-induced cytopathogenicity; assay type: functional
[9] = tested on: Human immunodeficiency virus 2; assay: Antiviral activity against HIV-2 ROD infected human MT4 cells assessed as protection against virus-induced cytopathogenicity; assay type: functional, organism-based; conditions: Human immunodeficiency virus 2, ISOLATE ROD
How it was run: (§2)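 HIV-1 (IIIB) or HIV-2 (ROD) infection of MT-4 cells, scored as protection against virus-induced cytopathicity. IC50 was derived from protection.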

[10] = Cytotoxicity against Varicella Zoster Virus infected human […] cells assessed as reduction in cell growth; assay type: cell-based
Human betaherpesvirus 5 = assay: Antiviral activity against Cytomegalovirus AD169 infected in HEL cells assessed as reduction in virus plaque formation; assay type: functional, organism-based; conditions: Human betaherpesvirus 5, AD169, HEL; how it was run: as §1
Human alphaherpesvirus 3 [11] = assay: Antiviral activity against Varicella Zoster Virus OKA infected in HEL cells assessed as reduction in virus plaque formation; assay type: functional, organism-based; conditions: Human alphaherpesvirus 3, OKA; how it was run: as §1
[12] = tested on: Vesicular stomatitis virus; assay: Antiviral activity against sVesicular stomatitis virus infected in HEL cells assessed as protection against virus-induced cytopathogenicity; assay type: functional
Human alphaherpesvirus 1 [13] = assay: Antiviral activity against HSV1 KOS infected in HEL cells assessed as protection against virus-induced cytopathogenicity; assay type: functional; conditions: Human alphaherpesvirus 1, KOS
[14] = Cytotoxicity against Cytomegalovirus infected HEL cells assessed as change in cell morphology; assay type: cell-based; conditions: human
How it was run: (§3)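 HEL cell cultures examined under the microscope. Minimal cytotoxic concentration (MCC) is the concentration that causes a microscopically detectable alteration of cell morphology. Compounds were tested at subtoxic concentrations alongside the antiviral tests.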

Human respirovirus 3 = assay: Antiviral activity against Parainfluenza-3 virus infected in african green monkey Vero cells assessed as protection against virus-induced cytopathogenicity; assay type: functional
Human alphaherpesvirus 1 [15] = assay: Antiviral activity against acyclovir-resistant thymidine kinase-deficient HSV1 KOS infected in human HEL cells assessed as protection against virus-induced cytopathogenicity; assay type: functional; conditions: Human alphaherpesvirus 1, KOS
[16] = Cytotoxicity against Varicella Zoster Virus infected human […] cells assessed as change in cell morphology; assay type: cell-based
[17] = tested on: Human immunodeficiency virus 1; assay: Antiviral activity against HIV-1 3B infected human MT4 cells assessed as protection against virus-induced cytopathogenicity; assay type: functional, organism-based; conditions: Human immunodeficiency virus 1, 3B; how it was run: as §2
[18] = tested on: Vesicular stomatitis virus; assay: Antiviral activity against Vesicular stomatitis virus infected in human HeLa cells assessed as protection against virus-induced cytopathogenicity; assay type: functional
[19] = tested on: Human immunodeficiency virus 1; assay: Antiviral activity against HIV-1 3B infected in human MT4 cells assessed as protection against virus-induced cytopathogenicity at 125 ug/ml; assay type: functional
How it was run: (§4)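 MT-4 cells infected with HIV-1 (IIIB) or HIV-2 (ROD), with maximum protection (%) against virus-induced cytopathicity recorded at 125 of compound.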

[20] = Cytotoxicity against HEL cells assessed as change in cell morphology; assay type: cell-based; conditions: human; how it was run: as §3
[21] = tested on: Human immunodeficiency virus 2; assay: Antiviral activity against HIV-2 ROD infected in human MT4 cells assessed as protection against virus-induced cytopathogenicity at 125 ug/ml; assay type: functional, ISOLATE ROD; how it was run: as §4

With `CCNC(=S)Nc1ccc(NS(C)(=O)=O)c(Oc2ccccc2)c1` the MCC (HeLa) was 200 µg/mL, the MIC50 (Coxsackievirus B4 [1]) was > 40 µg/mL and the MIC50 (Punta Toro virus) was > 40 µg/mL. The MCC [2] was 200 µg/mL, the EC50 (Cytomegalovirus) was > 100 µg/mL and the MIC50 (Coxsackievirus B4 [3]) was > 40 µg/mL. For the same molecule, the EC50 (Human alphaherpesvirus 3 [4]) was > 100 µg/mL, the MIC50 (Human alphaherpesvirus 2) was 120 µg/mL (≈ 328 µM) and the CC50 [5] was > 100 µg/mL. The MIC50 (Sindbis virus) was > 40 µg/mL, the CC50 [6] was > 125 µg/mL and the MIC50 [7] was > 40 µg/mL. The MIC50 [8] was > 40 µg/mL, the IC50 [9] was 65.9 µg/mL (≈ 180 µM) and the CC50 [10] was > 100 µg/mL. The EC50 (Human betaherpesvirus 5) was > 100 µg/mL, the EC50 (Human alphaherpesvirus 3 [11]) was > 100 µg/mL and the MIC50 [12] was > 200 µg/mL. For the same molecule, the MIC50 (Human alphaherpesvirus 1 [13]) was 120 µg/mL (≈ 328 µM), the CC50 [14] was > 100 µg/mL and the MIC50 (Human respirovirus 3) was ≥ 24 µg/mL. The MIC50 (Human alphaherpesvirus 1 [15]) was 120 µg/mL (≈ 328 µM), the CC50 [16] was > 100 µg/mL and the IC50 [17] was 54.8 µg/mL (≈ 150 µM). The MIC50 [18] was > 40 µg/mL, the Activity [19] was 97% and the MCC [20] was > 200 µg/mL. For the same molecule, the Activity [21] was 89.5%.
